Compound activity: PubChem BioAssay, several laboratories
Rows were chosen to be rich in hits. Some 4.6% of all compounds tested hit in one or more screens of this group.
RAM network inh – yeast RAM network inhibition | S. cerevisiae dse1pr::URA3 reporter, 5-FOA growth OD615, 2 d; analog-sensitive cbk1-as2 kinase mutant strain | inhibition, % at 50 µM | 1.8% of 190,000 active;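 active means inhibition above a set limit, 3 SD over mean compound inhibition, cut at about 8.4% in these data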;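 further: 0% = DMSO-only wells with no growth and 100% = 10 µM 1-NA-PP1 full growth; inhibition rescues growth on 5-FOA so higher OD means more RAM inhibition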
Calb biofilm kill – mixture kills Candida albicans biofilm cells | C. albicans biofilm persisters + clotrimazole, fluorescence viability; primary screen in compound mixtures of four per well | inhibition, % at 7.6 µM | 0.02% of 120,000 active | AID 1242;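 active means inhibition above 30.3% in the primary screen of four-compound pools, then above 30% when the compound was retested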;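 further: compounds exposed to preformed 24 h biofilms for 48 h; 0% = untreated biofilm control and 100% = clotrimazole plus chlorhexidine kill blank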
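Assay system: C. albicans biofilms / Medium: RPMI/MOPS medium, pH 7.0 / Schedule: biofilm formation 24 h, compound exposure 48 h, 37 °C / Measured by: Alamar Blue fluorescence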
Arbovirus inh – arbovirus infection inhibition; arbovirus infection cell-based antiviral screen; inhibition, % at 10 µM; 0.37% of 200,000 active; AID 1251; in the data active means inhibition above about 30%
WT yeast gro inh – growth inhibition of WT yeast, mitochondrial fusion screen; mitochondrial fusion phenotypic screen, WT strain; inhibition, % at 10 µM; 2.1% of 190,000 active; in the data active means inhibition above about 58%; tested in S. cerevisiae
NCF1 inh – blocks human p47phox regulatory protein of NADPH oxidases | P14598 | p47phox/p22phox peptide binding, fluorescence polarization, 2 h | 0.53% of 220,000 active | inhibition, % at 24.7 µM;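 active means inhibition above about 30%, limit read from the data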;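 further: 0% = p47phox with labelled peptide and 100% = labelled peptide alone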
Hck-Nef inh – inhibitors of human Hck kinase activated by Nef. P08631. Recombinant Hck-YEEI plus Nef, Z-Lyte FRET kinase assay. inhibition, % at 20 µM. 0.68% of 220,000 active;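 active means Hck-Nef kinase inhibition above about 50%, limit read from the data; inactive means inhibition below that limit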;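 further: 0% = DMSO with Hck plus Nef and 100% = Hck alone without Nef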
Target sequence (P08631 whole entry, looked up): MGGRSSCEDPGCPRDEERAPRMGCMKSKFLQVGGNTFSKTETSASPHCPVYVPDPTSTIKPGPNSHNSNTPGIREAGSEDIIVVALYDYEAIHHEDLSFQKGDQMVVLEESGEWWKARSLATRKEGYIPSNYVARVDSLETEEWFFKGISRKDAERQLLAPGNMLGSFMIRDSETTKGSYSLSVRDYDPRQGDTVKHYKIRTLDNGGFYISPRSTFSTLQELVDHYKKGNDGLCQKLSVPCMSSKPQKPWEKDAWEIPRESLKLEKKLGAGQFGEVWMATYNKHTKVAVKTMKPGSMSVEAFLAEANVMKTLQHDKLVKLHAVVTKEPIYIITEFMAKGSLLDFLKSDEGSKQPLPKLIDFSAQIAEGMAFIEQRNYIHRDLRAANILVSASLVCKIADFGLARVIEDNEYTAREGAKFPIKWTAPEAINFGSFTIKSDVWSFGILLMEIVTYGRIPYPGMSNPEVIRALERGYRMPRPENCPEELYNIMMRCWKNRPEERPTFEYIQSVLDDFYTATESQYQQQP
* hit, by the source's call; nt = not tested or not shown; + = active, no number.

SMILES	RAM network inh	Calb biofilm kill	Arbovirus inh	WT yeast gro inh	NCF1 inh	Hck-Nef inh
O=C1C(c2c(O)[nH]c3ccccc23)=Nc2ccccc21	nt	nt	0	36	93*	nt
COc1ccc(-c2nn(-c3ccccc3)cc2CO)cc1	0	nt	4	-5	-12	-2
CCNc1nc(N2CCCC2)nc(N2CCCC2)n1	0	13	11	13	2	24
CCc1ccc(-c2nc(CN3CCC(C(=O)N4CCN(c5ccccn5)CC4)CC3)c(C)o2)cc1	1	nt	-28	3	-10	1
C/C(=C\C=C\c1ccccc1)C(=O)c1c(C)cc(C)[nH]c1=O	1	19	9	8	-6	-8
COc1ccc(NC(=S)NCCc2ccc(S(N)(=O)=O)cc2)c(OC)c1	0	13	14	-16	0	25
O=C(COc1ncnc2ccccc12)NCC1CCCO1 (centres undefined)	1	-4	0	-6	-13	-1
NNC(=O)c1ccc(OCC2CC(c3ccc(Cl)cc3)=NO2)cc1 (centres undefined)	nt	19	nt	nt	0	-1
Cc1cc(=O)oc2cc(OCC3CC(c4ccc(N(C)C)cc4)=NO3)ccc12 (centres undefined)	7	nt	-15	6	-17	1
COC(=O)CSCC(=O)Nc1nnc(-c2cccc(C)c2)s1	2	16	2	-9	-13	22
CCOc1ccc(C(=O)N/N=C(\c2ccccc2)c2ccccn2)cc1	7	nt	-25	69*	-4	-1
CNc1ccc(/C=C/C(=O)c2ccc(C)cc2)cc1[N+](=O)[O-]	7	9	2	-10	-11	2
O=C(N/N=C/c1ccc(O)cc1)c1[nH]c2ccc(Br)cc2c1-c1ccccc1	3	7	0	0	-17	0
O=C(Cc1ccc(Cl)cc1Cl)Nc1cccc(S(=O)(=O)Nc2ccccc2F)c1	8.8*	11	21	22	-2	15
CC(C)CNc1nc(Oc2ccc(=O)[nH]n2)nc(N(C)C)n1	3	nt	-2	2	+	5
CCOc1ccc(CC(=O)N2N=C(C)CC2(O)C(F)(F)F)cc1 (centres undefined)	2	7	-1	-15	5	3
CCOc1cc(/C=C/C(=O)c2ccc(C)cc2)ccc1OCC(=O)N(C)C	1	7	-35	-25	-12	3
COc1ccccc1CCNC(=O)CCSc1nc(-c2ccco2)cc(C(F)(F)F)n1	6	17	-4	4	-26	7
COc1ccc(OCCSc2nnc(CCNC(=O)c3ccc(Cl)c(Cl)c3)n2C)cc1	6	nt	-4	-8	-8	1
Cc1cccc(NC(=S)NCC(C)CSc2ccc(Cl)cc2)c1 (centres undefined)	8.9*	8	-23	82*	-8	-17
CCOC(=O)c1c(CSc2ccccc2)n(C)c2cc(Br)c(OCC(O)CNC(CO)(CO)CO)cc12 (centres undefined)	2	7	-45	-14	42*	-7
O=C(Cc1ccccc1)Nc1cc(C(=O)c2ccccc2)ccc1N1CCOCC1	3	nt	5	5	-6	-2
CC(C)c1ccc(-c2cc(C(=O)N3N=C(C(F)F)CC3(O)C(F)F)c3ccccc3n2)cc1 (centres undefined)	5	nt	-29	87*	-16	3
CCOc1cccc(-c2nn(-c3ccccc3)cc2/C=C(/C#N)C(=O)NCCCn2ccnc2)c1	6	15	-39	60*	9	5
CCN(CC)c1ccc2ccc(=O)oc2c1	2	47	4	-22	-1	114*
SMILES	RAM network inh	Calb biofilm kill	Arbovirus inh	WT yeast gro inh	NCF1 inh	Hck-Nef inh
Cc1ccc(NC(=O)COC(=O)C2CC2C)c(S(=O)(=O)N2CCCCC2)c1 (centres undefined)	0	nt	4	-4	-4	0
CCn1nc(C)c(C(=O)Nc2cc(Oc3cc(C)cc(C)c3)cc([N+](=O)[O-])c2)c1C	2	nt	-31	69*	-1	6
Cc1c(OC(=O)CNC(=O)OC(C)(C)C)ccc2c3c(c(=O)oc12)CCC3	4	nt	4	20	3	64*
CCOC(=O)CN1C(c2ccc(O)cc2)Nc2ccc(Br)cc2C1c1ccccc1 (centres undefined)	0	-8	-41	96*	-4	1
CN(C)c1ccc(/C=C2\CCC/C(=C\c3ccccc3)C2=O)cc1	9.0*	10	-6	0	-74	0
Cn1nc(-c2ccccn2)nc2c(=O)n(C)c(=O)nc1-2	nt	13	nt	nt	-6	18
Cc1ccc(-n2c(N)c(S(=O)(=O)c3ccccc3)c3nc4ccccc4nc32)cc1	8	18	2	15	-36	-6
CC(=O)NCCn1c(SCc2ccccc2F)nc2ccccc2c1=O	-1	nt	0	-18	4	0
O=C(c1ccc(OC2CCN(Cc3ccccn3)CC2)cc1)N1CCCC(O)C1 (centres undefined)	1	1	7	1	-1	2
Cc1cc(C)c(C)c(OCC(=O)NCc2nc(-c3ccccc3)no2)c1	2	nt	-6	35	-15	1
C#CCn1c(=NC(=O)c2ccc(S(=O)(=O)N3CCc4ccccc4C3)cc2)sc2cc(S(N)(=O)=O)ccc21	3	18	-31	-4	1	27
COc1cc(OC)cc(-n2nnnc2SCC(=O)N2CCCc3ccccc32)c1	8.9*	nt	-6	2	3	2
CCN(CC)CCCNC(=O)CCC(=O)Nc1ccc2nc(N3CCC(C)CC3)cc(C)c2c1	0	12	-13	-2	3	88*
O=S(Cc1ccc(Br)cc1)Cc1nnc(SCc2ccc(Cl)cc2)n1-c1ccccc1 (centres undefined)	2	nt	-32	6	-4	0
O=C(NCc1ccc(Cl)cc1)C1CCN(S(=O)(=O)N2CCOCC2)CC1	0	16	15	0	10	22
CCOC(=O)c1sc2ccccc2c1OC(=O)c1ccccc1OC	10*	8	4	20	-8	15
CCCCNC(=S)NCc1ccc2[nH]c3c(c2c1)CCCC3	7	11	8	69*	-3	18
COc1cc(-c2cc(OC)c3c(C)oc(C)c3c(=O)c2)ccc1O	1	nt	-12	40	-10	1
COc1ccc2ccc3c(c2c1)N=C[C@]1(O3)N(C)c2ccccc2C1(C)C	1	nt	13	75*	-19	1
Cc1cc(N=Cc2c(O)ccc3cc(Br)ccc23)no1	0	6	55*	0	2	21
O=S1(=O)CC2SC(=S)N(Cc3ccccc3)C2C1 (centres undefined)	nt	7	nt	nt	-9	6
COC(=O)Nc1ccc(S(=O)(=O)N2CCC(C(=O)N3CCCC(C)C3)CC2)cc1 (centres undefined)	1	10	11	-10	1	24
Cc1noc(C)c1COC(=O)c1cc(F)c(F)cc1Cl	1	nt	3	31	-21	1
S=C(NCCCc1ccccc1)Nc1ccc(Cl)cc1	1	16	-40	72*	-24	1
CC(C)NC(=O)c1cc(-c2ccc(Br)cc2)on1	1	nt	-3	21	-10	1
